Counter-ions that a name gives are not always drawn. Active and inactive are the calls of the source. No cut-off for these calls is given here.

Type in all cases: functional, cell-based
Experiment [1] concerns KB. Description: Cytotoxicity against human KB cells up to 100 uM after 48 hrs by MTT assay. The method, boiled down: (§1)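 Cell lines obtained from a provincial disease-control centre. Compounds (HPLC-DAD purity over 95%) dissolved in DMSO and tested against the cells. Viability read by MTT colorimetric assay and expressed as IC50. Doxorubicin HCl served as positive control and compound-free medium as negative control. Each test was run three times.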

In experiment [2] the test system is A-375. Description: Cytotoxicity against human A375 cells up to 100 uM after 48 hrs by MTT assay. The method, boiled down: as §1
On the technique in general: Tetrazolium dyes change colour on reduction, which living cells bring about.

Experiment [3] concerns HepG2. The experiment can be described thus: Cytotoxicity against human HepG2 cells up to 100 uM after 48 hrs by MTT assay. The method, boiled down:
as §1

For experiment [4], the system named is BGC-823. Description: Cytotoxicity against human BGC823 cells up to 100 uM after 48 hrs by MTT assay. The method, boiled down: as §1
A short description of experiment [5]: Cytotoxicity against human GHOST-R5X4 cells after 48 hrs by MTT assay. Conditions: GHOST-R5X4, 48 h. The method, boiled down: as §1
In experiment [6] the test system is KB. Description: Cytotoxicity against human KB cells after 48 hrs by MTT assay. The method, boiled down: as §1
The subject of experiment [7] is A-375. The experiment can be described thus: Cytotoxicity against human A375 cells after 48 hrs by MTT assay. As to conditions: A-375, 48 h. The procedure, abridged: as §1
Experiment [8] has as its system BGC-823. Description: Cytotoxicity against human BGC823 cells after 48 hrs by MTT assay. Conditions: BGC-823, 48 h. The method, boiled down:
as §1

The subject of experiment [9] is HepG2. Description: Cytotoxicity against human HepG2 cells after 48 hrs by MTT assay. As to conditions: HepG2, 48 h. The method, boiled down:
as §1

In another experiment the test system is GHOST-R5X4. Description: Cytotoxicity against human GHOST-R5X4 cells up to 100 uM after 48 hrs by MTT assay. The method, boiled down: as §1

As usually defined, the IC50 is the concentration that gives 50% inhibition. A high value points to weaker potency. As to `COc1cccc2c1C(=O)c1ccc3cc(C)cc(O)c3c1C2=O`, the outcome in the experiment with KB [1], in the experiment on A-375 [2], in the experiment on HepG2 [3] and in the experiment on BGC-823 [4] was inactive. For the same molecule, in experiment [5], 89 µM corresponded to half-maximal inhibition (IC50).
As to `C[C@@]1(O)Cc2ccc3c(c2C(=O)[C@@H]1O)C(=O)c1cccc(O)c1C3=O`, the result in the experiment with KB [1], with A-375 [2], in the experiment on HepG2 [3] and with BGC-823 [4] was inactive. The molecule also displayed an IC50 in experiment [5] of 37.6 µM.
Turning to `COC(=O)C(O)C(C)(O)Cc1ccc2c(c1O)C(=O)c1cccc(O)c1C2=O` (centres undefined), the result in the experiment with KB [1] and in the experiment with A-375 [2] was inactive.
Regarding `Cc1cc(O[C@@H]2O[C@@H](C)[C@H](O)[C@@H](O)[C@H]2O)c2c3c(c(O)cc2c1)C(=O)c1c(O)cccc1C3=O`, the outcome in the experiment with KB [1] and in the experiment on A-375 [2] was inactive.
As to `COc1cccc2c1C(=O)c1c(O)c3c(c(O)c1C2=O)C[C@@](O)(C(=O)CO)C[C@@H]3O[C@H]1C[C@H](N)[C@H](O)[C@H](C)O1` [DOXORUBICIN HYDROCHLORIDE], the IC50 in experiment [5] came out at 5.73 µM; with KB [6] it was 0.01 µM; in the experiment with A-375 [7], 0.73 µM; in the experiment on BGC-823 [8] it was 0.01 µM; with HepG2 [9], 1.11 µM.
With `C[C@H]1O[C@H](O[C@]23C(=O)[C@@H](O)[C@](C)(O)C[C@@]2(O)C=CC2=C3C(=O)c3cccc(O)c3C2=O)CC[C@H]1O` [SAKYOMICIN A], the result with GHOST-R5X4, with KB [1] and in the experiment on A-375 [2] was inactive. Also, the figures for the IC50 in the experiment with BGC-823 [8] and in the experiment with HepG2 [9] were 15.1 µM and 34.9 µM, respectively.
With `C[C@H]1O[C@H](O[C@]23C(=O)C[C@](C)(O)C[C@@]2(O)C=CC2=C3C(=O)c3cccc(O)c3C2=O)CC[C@H]1O` [SAKYOMICIN C], the result in the experiment with KB [1] was inactive. The 50% inhibitory concentration (IC50) worked out at 14 µM in experiment [5], 17.5 µM with A-375 [7], 11 µM with BGC-823 [8] and 17.4 µM with HepG2 [9].
As to `C[C@]1(O)CC(=O)c2c(ccc3c2C(=O)c2cccc(O)c2C3=O)C1` [TETRANGOMYCIN], the outcome in the experiment on A-375 [2] and in the experiment with HepG2 [3] was inactive. Moreover, the IC50 in [5] is 17.7 µM; with KB [6], 23.7 µM; with BGC-823 [8], 36.1 µM.

These data come from ChEMBL document CHEMBL2203202, “Angucyclines from an insect-derived actinobacterium Amycolatopsis sp. HCa1 and their cytotoxic activity” (Bioorg Med Chem Lett, 2012).
